In ChEMBL document CHEMBL2331396, “Exploration of 1-(3-chloro-4-(4-oxo-4H-chromen-2-yl)phenyl)-3-phenylurea derivatives as selective dual inhibitors of Raf1 and JNK1 kinases for anti-tumor treatment” (Bioorg Med Chem, 2013):
Calls of active or inactive are those of the source. The rule behind the calls is not given here.

Key:
HepG2 [1] = experiment: Cell cycle arrest in human HepG2 cells assessed as cells at G2+M phase at 10 uM measured after 48 hrs by flow cytometric analysis; format: functional
HepG2 [2] = experiment: Cell cycle arrest in human HepG2 cells assessed as cells at S phase at 10 uM measured after 48 hrs by flow cytometric analysis; format: functional
HepG2 [3] = experiment: Cell cycle arrest in human HepG2 cells assessed as cells at G0/G1 phase at 10 uM measured after 48 hrs by flow cytometric analysis; format: functional
HepG2 [4] = experiment: Cell cycle arrest in human HepG2 cells assessed as cells at G2+M phase at 10 uM measured after 36 hrs by flow cytometric analysis; format: functional
HepG2 [5] = experiment: Cell cycle arrest in human HepG2 cells assessed as cells at S phase at 10 uM measured after 36 hrs by flow cytometric analysis; format: functional
HepG2 [6] = experiment: Cell cycle arrest in human HepG2 cells assessed as cells at G0/G1 phase at 10 uM measured after 36 hrs by flow cytometric analysis; format: functional
HepG2 [7] = experiment: Cell cycle arrest in human HepG2 cells assessed as cells at G2+M phase at 10 uM measured after 24 hrs by flow cytometric analysis; format: functional
HepG2 [8] = experiment: Cell cycle arrest in human HepG2 cells assessed as cells at S phase at 10 uM measured after 24 hrs by flow cytometric analysis; format: functional
HepG2 [9] = experiment: Cell cycle arrest in human HepG2 cells assessed as cells at G0/G1 phase at 10 uM measured after 24 hrs by flow cytometric analysis; format: functional
HepG2 [10] = experiment: Cell cycle arrest in human HepG2 cells assessed as cells at G2+M phase at 10 uM measured after 12 hrs by flow cytometric analysis; format: functional
HepG2 [11] = experiment: Cell cycle arrest in human HepG2 cells assessed as cells at S phase at 10 uM measured after 12 hrs by flow cytometric analysis; format: functional
HepG2 [12] = experiment: Cell cycle arrest in human HepG2 cells assessed as cells at G0/G1 phase at 10 uM measured after 12 hrs by flow cytometric analysis; format: functional
HepG2 [13] = experiment: Induction of human HepG2 cells assessed as early apoptotic cells at 10 uM measured after 48 hrs by Annexin VFITC/PI assay; format: functional
HepG2 [14] = experiment: Induction of human HepG2 cells assessed as early apoptotic cells at 10 uM measured after 24 hrs by Annexin VFITC/PI assay; format: functional
HepG2 [15] = experiment: Induction of human HepG2 cells assessed as early apoptotic cells at 10 uM measured after 36 hrs by Annexin VFITC/PI assay; format: functional
HepG2 [16] = experiment: Induction of human HepG2 cells assessed as early apoptotic cells at 10 uM measured after 12 hrs by Annexin VFITC/PI assay; format: functional
HepG2 [17] = experiment: Induction of human HepG2 cells assessed as late apoptotic cells at 10 uM measured after 48 hrs by Annexin VFITC/PI assay; format: functional
HepG2 [18] = experiment: Induction of human HepG2 cells assessed as late apoptotic cells at 10 uM measured after 36 hrs by Annexin VFITC/PI assay; format: functional
HepG2 [19] = experiment: Induction of human HepG2 cells assessed as late apoptotic cells at 10 uM measured after 24 hrs by Annexin VFITC/PI assay; format: functional
HepG2 [20] = experiment: Induction of human HepG2 cells assessed as late apoptotic cells at 10 uM measured after 12 hrs by Annexin VFITC/PI assay; format: functional
[21] = Cytotoxicity against human HL7702 cells assessed as inhibition rate at 100 uM measured after 48 hrs by MTT assay; format: cell-based, L02; settings: read-out: INH
Outline: (§1)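 Normal liver cells were grown in DMEM with 10% FBS plus penicillin/streptomycin at 37 °C, 5% CO₂. They were seeded at 5 × 10⁵ cells/mL and incubated 24 h. Compounds from DMSO stock were added at final 50 or 100 µM (DMSO <1%), in triplicate, for 48 h. MTT was added for 4 h, formazan dissolved in DMSO, A495 read, and inhibition rate calculated.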

[22] = Cytotoxicity against human QSG7701 cells assessed as inhibition rate at 100 uM measured after 48 hrs by MTT assay; format: cell-based; settings: read-out: INH; outline: as §1
[23] = Cytotoxicity against human HL7702 cells assessed as inhibition rate at 50 uM measured after 48 hrs by MTT assay; format: cell-based, L02; settings: read-out: INH; outline: as §1
[24] = Cytotoxicity against human QSG7701 cells assessed as inhibition rate at 50 uM measured after 48 hrs by MTT assay; format: cell-based; settings: read-out: INH; outline: as §1
HCT-116 = experiment: Antiproliferative activity against human HCT116 cells assessed as growth inhibition measured after 48 hrs by MTT assay; format: functional, cell-based; settings: HCT-116, 48 h
Outline: (§2)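 Compounds dissolved in DMSO and diluted in medium to final 0.5–50 µM (final DMSO <1%). Cells were grown in DMEM with 10% FBS, penicillin and streptomycin at 37 °C, 5% CO₂. They were seeded at 5 × 10⁵ cells/mL, incubated 24 h, then treated in triplicate per concentration for 48 h. MTT was added for 4 h, formazan dissolved in DMSO, absorbance read at 495 nm, and IC50 derived.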

A549 = experiment: Antiproliferative activity against human A549 cells assessed as growth inhibition measured after 48 hrs by MTT assay; format: functional, cell-based; settings: A549, 48 h; outline: as §2
HepG2 [25] = experiment: Antiproliferative activity against human HepG2 cells assessed as growth inhibition measured after 48 hrs by MTT assay; format: functional, cell-based; settings: HepG2, 48 h; outline: as §2
[26] = biological target: Mitogen-activated protein kinase 8 (Homo sapiens) (UniProt P45983); experiment: Inhibition of JNK1 in human HepG2 cells assessed as inhibition of methyl methane sulfonate-induced c-Jun phosphorylation at 100 uM measured after 2 hrs by Western blot analysis; format: cell-based
Sequence of Mitogen-activated protein kinase 8 (Homo sapiens) (P45983 whole entry): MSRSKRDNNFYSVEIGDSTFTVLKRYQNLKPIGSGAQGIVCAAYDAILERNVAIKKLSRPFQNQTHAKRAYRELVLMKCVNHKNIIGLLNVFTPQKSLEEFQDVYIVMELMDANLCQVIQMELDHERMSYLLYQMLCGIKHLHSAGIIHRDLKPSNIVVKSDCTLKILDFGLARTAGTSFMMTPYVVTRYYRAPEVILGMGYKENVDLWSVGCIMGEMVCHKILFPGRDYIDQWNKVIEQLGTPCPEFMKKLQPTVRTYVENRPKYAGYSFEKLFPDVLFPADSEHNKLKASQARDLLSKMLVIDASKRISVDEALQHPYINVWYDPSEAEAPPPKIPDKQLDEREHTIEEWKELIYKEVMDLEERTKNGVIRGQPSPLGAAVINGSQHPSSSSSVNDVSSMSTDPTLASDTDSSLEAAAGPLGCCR
Outline: (§3)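 Cells were lysed on ice for 50 min in HEPES pH 7.9/KCl/EDTA/NP-40 buffer with Na₃VO₄, NaF and protease inhibitors. Protein was quantified by Coomassie, run on 15% SDS-PAGE and transferred to PVDF. Membranes were blocked in 5% milk for 2 h and probed with total/phospho ERK1/2 or c-Jun antibodies for 2 h at room temperature. Detection was by HRP secondary antibody and chemiluminescence.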

[27] = biological target: Mitogen-activated protein kinase 8 (Homo sapiens) (UniProt P45983); experiment: Inhibition of JNK1 in human HepG2 cells assessed as c-Jun phosphorylation at 10 uM measured after 2 hrs by Western blot analysis; format: cell-based; outline: as §3
[28] = biological target: RAF proto-oncogene serine/threonine-protein kinase (Homo sapiens) (UniProt P04049); experiment: Inhibition of Raf1 in human HepG2 cells assessed as ERK1/2 phosphorylation at 10 uM measured after 2 hrs by Western blot analysis; format: cell-based; settings: in the assay text read “4 hrs” for “2 hrs”; outline: as §3
Sequence of RAF proto-oncogene serine/threonine-protein kinase (Homo sapiens) (P04049 whole entry): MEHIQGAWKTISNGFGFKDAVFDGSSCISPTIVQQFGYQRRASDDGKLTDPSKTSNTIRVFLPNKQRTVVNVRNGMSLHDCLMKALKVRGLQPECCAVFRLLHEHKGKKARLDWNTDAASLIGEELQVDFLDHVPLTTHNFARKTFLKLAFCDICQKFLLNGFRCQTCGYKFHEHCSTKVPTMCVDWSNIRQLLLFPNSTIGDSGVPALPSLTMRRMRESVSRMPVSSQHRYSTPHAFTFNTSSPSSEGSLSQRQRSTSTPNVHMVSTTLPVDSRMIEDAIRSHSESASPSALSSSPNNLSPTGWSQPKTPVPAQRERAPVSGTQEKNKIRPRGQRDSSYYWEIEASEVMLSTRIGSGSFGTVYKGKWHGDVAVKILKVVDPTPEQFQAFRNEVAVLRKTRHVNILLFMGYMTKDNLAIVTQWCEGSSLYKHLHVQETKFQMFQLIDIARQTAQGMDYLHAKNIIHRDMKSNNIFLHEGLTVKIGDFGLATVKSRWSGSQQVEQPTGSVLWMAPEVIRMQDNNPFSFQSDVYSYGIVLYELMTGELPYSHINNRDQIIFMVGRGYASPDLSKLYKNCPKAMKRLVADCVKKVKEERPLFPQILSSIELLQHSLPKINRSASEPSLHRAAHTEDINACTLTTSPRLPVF

[29] = biological target: Mitogen-activated protein kinase 3 (Homo sapiens) (UniProt P27361); experiment: Inhibition of ERK1 (unknown origin) at 50 uM
Sequence of Mitogen-activated protein kinase 3 (Homo sapiens) (P27361 whole entry): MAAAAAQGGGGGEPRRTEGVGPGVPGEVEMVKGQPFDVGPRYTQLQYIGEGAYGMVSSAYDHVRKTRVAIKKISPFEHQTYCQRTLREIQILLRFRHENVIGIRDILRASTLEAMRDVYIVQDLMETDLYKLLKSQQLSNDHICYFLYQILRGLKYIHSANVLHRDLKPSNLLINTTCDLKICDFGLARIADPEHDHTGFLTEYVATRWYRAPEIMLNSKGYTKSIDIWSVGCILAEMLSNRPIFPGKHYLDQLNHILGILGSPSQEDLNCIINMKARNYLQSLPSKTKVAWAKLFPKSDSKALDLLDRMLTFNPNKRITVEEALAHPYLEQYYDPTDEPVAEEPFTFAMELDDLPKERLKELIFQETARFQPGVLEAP
Outline: (§4)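 Luminescent Kinase-Glo Plus assay. Enzyme, substrate, ATP and compound were mixed in pH 7.4 buffer containing 25 mM HEPES and 10 mM MgCl2, then incubated at 30 °C for 1 h. An equal volume of Kinase-Glo Plus reagent stopped the reaction before luminescence was read. Signal tracks remaining ATP and runs inversely to kinase activity; results are given as percent inhibition.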

[30] = biological target: RAF proto-oncogene serine/threonine-protein kinase (Homo sapiens) (UniProt P04049); experiment: Inhibition of Raf1 (unknown origin) at 50 uM
Outline: (§5)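 Kinase-Glo Plus luminescent assay. Enzyme, substrate, ATP and compound were mixed in 25 mM HEPES pH 7.4 with 10 mM MgCl₂ and incubated 1 h at 30 °C. The reaction was stopped with an equal volume of Kinase-Glo Plus reagent. Luminescence reflects remaining ATP, inversely related to kinase activity, and is reported as percent inhibition at a single concentration.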

[31] = biological target: Mitogen-activated protein kinase 8 (Homo sapiens) (UniProt P45983); experiment: Inhibition of JNK1 (unknown origin) at 50 uM; outline: as §4
[32] = biological target: Mitogen-activated protein kinase 14 (Homo sapiens) (UniProt Q16539); experiment: Inhibition of p38-alpha (unknown origin) at 50 uM; outline: as §5
Sequence of Mitogen-activated protein kinase 14 (Homo sapiens) (Q16539 whole entry): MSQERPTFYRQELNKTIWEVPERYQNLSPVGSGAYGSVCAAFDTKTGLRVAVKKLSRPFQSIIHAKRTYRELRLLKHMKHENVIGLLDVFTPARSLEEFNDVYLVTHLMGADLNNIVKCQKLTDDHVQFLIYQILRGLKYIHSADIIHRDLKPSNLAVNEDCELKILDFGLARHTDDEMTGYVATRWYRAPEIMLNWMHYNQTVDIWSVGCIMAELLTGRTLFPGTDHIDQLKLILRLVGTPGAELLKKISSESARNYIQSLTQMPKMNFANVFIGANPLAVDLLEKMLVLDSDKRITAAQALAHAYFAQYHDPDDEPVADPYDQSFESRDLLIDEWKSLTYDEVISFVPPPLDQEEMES

[33] = biological target: Mitogen-activated protein kinase 1 (Homo sapiens) (UniProt P28482); settings: at 50 µM
Sequence of Mitogen-activated protein kinase 1 (Homo sapiens) (P28482 whole entry): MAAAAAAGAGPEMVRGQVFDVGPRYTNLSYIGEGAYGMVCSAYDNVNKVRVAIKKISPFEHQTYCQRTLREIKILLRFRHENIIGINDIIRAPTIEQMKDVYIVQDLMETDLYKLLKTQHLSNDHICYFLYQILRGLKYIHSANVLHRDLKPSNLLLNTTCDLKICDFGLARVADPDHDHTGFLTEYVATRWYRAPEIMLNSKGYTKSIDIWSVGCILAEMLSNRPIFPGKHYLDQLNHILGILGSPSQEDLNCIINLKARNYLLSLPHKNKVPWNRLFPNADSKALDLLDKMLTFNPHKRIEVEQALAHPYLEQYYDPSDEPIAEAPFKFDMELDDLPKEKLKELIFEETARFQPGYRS

CCc1ccc2oc(-c3ccc(NC(=O)Nc4ccc(Cl)cc4)cc3Cl)cc(=O)c2c1
Activity (HepG2 [1]): 13.43%
Activity (HepG2 [2]): 20.57%
Activity (HepG2 [3]): 52.83%
Activity (HepG2 [4]): 9.14%
Activity (HepG2 [5]): 24.69%
Activity (HepG2 [6]): 52.83%
Activity (HepG2 [7]): 9.38%
Activity (HepG2 [8]): 21.77%
Activity (HepG2 [9]): 62.29%
Activity (HepG2 [10]): 8.81%
Activity (HepG2 [11]): 19.92%
Activity (HepG2 [12]): 69.43%
Activity (HepG2 [13]): 0.55%
Activity (HepG2 [14]): 0.44%
Activity (HepG2 [15]): 0.46%
Activity (HepG2 [16]): 0.27%
Activity (HepG2 [17]): 1.28%
Activity (HepG2 [18]): 1.37%
Activity (HepG2 [19]): 1.2%
Activity (HepG2 [20]): 1.22%
cytotoxicity at 48 h, 100 µM [21]: 28.3%
cytotoxicity at 48 h, 100 µM [22]: 31.8%
cytotoxicity at 48 h, 50 µM [23]: 18.7%
cytotoxicity at 48 h, 50 µM [24]: 23.7%
IC50 (HCT-116): 28.7 µM
IC50 (A549): > 50 µM
IC50 (HepG2 [25]): 8.3 µM
inhibition [26]: Active
inhibition [27]: inactive
inhibition [28]: Active
inhibition [29]: inactive
inhibition [30]: 65.6%
inhibition [31]: 67.4%
inhibition [32]: 13.5%
inhibition [33]: inactive

CCc1ccc2oc(-c3ccc(NC(=O)Cc4cccc(F)c4)cc3Cl)cc(=O)c2c1
cytotoxicity at 48 h, 100 µM [21]: 44.6%
cytotoxicity at 48 h, 100 µM [22]: 27.4%
cytotoxicity at 48 h, 50 µM [23]: 20.4%
cytotoxicity at 48 h, 50 µM [24]: 22.4%
IC50 (HCT-116): > 50 µM
IC50 (A549): > 50 µM
IC50 (HepG2 [25]): 19.8 µM

O=C(Nc1cccc(Cl)c1)Nc1ccc(-c2cc(=O)c3cc(F)ccc3o2)c(Cl)c1
cytotoxicity at 48 h, 100 µM [21]: 54.2%
cytotoxicity at 48 h, 100 µM [22]: 57.7%
cytotoxicity at 48 h, 50 µM [23]: 20.1%
cytotoxicity at 48 h, 50 µM [24]: 26.8%
IC50 (HCT-116): 24.2 µM
IC50 (A549): > 50 µM
IC50 (HepG2 [25]): 31.7 µM

Nc1ccc(-c2cc(=O)c3ccc(O)cc3o2)c(Cl)c1
inhibition [30]: inactive
inhibition [32]: inactive

O=C(Nc1cccc(Cl)c1)Nc1ccc(-c2cc(=O)c3ccccc3o2)c(Cl)c1
cytotoxicity at 48 h, 100 µM [21]: 47.1%
cytotoxicity at 48 h, 100 µM [22]: 62.4%
cytotoxicity at 48 h, 50 µM [23]: 26.8%
cytotoxicity at 48 h, 50 µM [24]: 48.9%
IC50 (HCT-116): 25.4 µM
IC50 (A549): 14 µM
IC50 (HepG2 [25]): 9.7 µM

CNC(=O)c1cc(Oc2ccc(NC(=O)Nc3ccc(Cl)c(C(F)(F)F)c3)cc2)ccn1 [SORAFENIB]
cytotoxicity at 48 h, 100 µM [21]: 20.2%
cytotoxicity at 48 h, 100 µM [22]: 23.2%
cytotoxicity at 48 h, 50 µM [23]: 5.3%
cytotoxicity at 48 h, 50 µM [24]: 4.2%
IC50 (HCT-116): 2.3 µM
IC50 (A549): 4.5 µM
IC50 (HepG2 [25]): 5 µM
inhibition [30]: 101%

Oc1ccc(-c2nc(-c3ccc(F)cc3)c(-c3ccncc3)[nH]2)cc1
inhibition [32]: 106%
